The values below come from ChEMBL document CHEMBL4673268, “The optimization of a novel selective antagonist for human M muscarinic acetylcholine receptor” (Bioorg Med Chem Lett, 2020).

Calls of active or inactive are those of the source. The rule behind the calls is not given here.

Experiment [1] has as its target T1, Muscarinic acetylcholine receptor M4 (Homo sapiens, UniProt P08173).
T1 sequence (P08173 whole entry): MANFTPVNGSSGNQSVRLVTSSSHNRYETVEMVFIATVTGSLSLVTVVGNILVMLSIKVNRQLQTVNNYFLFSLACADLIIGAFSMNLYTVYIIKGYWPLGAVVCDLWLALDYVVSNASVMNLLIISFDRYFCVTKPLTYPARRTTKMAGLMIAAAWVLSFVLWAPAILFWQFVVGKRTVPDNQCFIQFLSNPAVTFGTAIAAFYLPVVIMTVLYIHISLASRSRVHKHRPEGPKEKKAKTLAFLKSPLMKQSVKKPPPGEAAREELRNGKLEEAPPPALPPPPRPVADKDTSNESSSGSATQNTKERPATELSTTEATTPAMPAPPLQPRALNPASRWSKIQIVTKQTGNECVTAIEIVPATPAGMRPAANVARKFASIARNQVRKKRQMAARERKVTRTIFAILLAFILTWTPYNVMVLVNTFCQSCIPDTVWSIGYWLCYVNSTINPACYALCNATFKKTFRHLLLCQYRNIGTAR
Description: Displacement of [3H]-NMS from muscarinic M4 receptor (unknown origin) expressed in CHO-K1 cell membranes assessed as inhibition constant by radioligand competition analysis. Further details: species or system Cell membrane. In outline: (§1)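 Inhibition constants came from radioligand competition binding. Acetylcholine and atropine were included as positive controls for competitive binding. Values are given as mean ± SEM.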
(In general: Loss of bound radioactivity is the signal in a displacement assay; it reports binding, not function.)

Experiment [2] has as its target T2, Muscarinic acetylcholine receptor M2 (Homo sapiens, UniProt P08172).
T2 sequence (P08172 whole entry): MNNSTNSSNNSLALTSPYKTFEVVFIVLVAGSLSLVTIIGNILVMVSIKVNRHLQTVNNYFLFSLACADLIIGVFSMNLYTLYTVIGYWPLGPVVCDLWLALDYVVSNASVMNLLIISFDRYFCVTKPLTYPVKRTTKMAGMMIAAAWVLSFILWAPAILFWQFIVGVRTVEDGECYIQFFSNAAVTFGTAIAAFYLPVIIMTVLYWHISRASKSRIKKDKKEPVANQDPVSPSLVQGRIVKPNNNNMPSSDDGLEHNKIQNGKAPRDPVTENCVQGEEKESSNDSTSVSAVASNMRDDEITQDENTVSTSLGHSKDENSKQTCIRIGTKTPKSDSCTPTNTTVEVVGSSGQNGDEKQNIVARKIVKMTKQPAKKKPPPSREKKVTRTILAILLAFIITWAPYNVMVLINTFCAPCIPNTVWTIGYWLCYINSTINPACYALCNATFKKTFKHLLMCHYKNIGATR
Description: Displacement of [3H]-NMS from muscarinic M2 receptor (unknown origin) expressed in CHO-K1 cell membranes assessed as inhibition constant by radioligand competition analysis. Further details: species or system Cell membrane.

The target of experiment [3] is Muscarinic acetylcholine receptor M3 (Homo sapiens, UniProt P20309). Description: Displacement of [3H]-NMS from muscarinic M3 receptor (unknown origin) expressed in CHO-K1 cell membranes assessed as inhibition constant by radioligand competition analysis. Further details: species or system Cell membrane. The procedure, abridged: as §1
Chain of Muscarinic acetylcholine receptor M3 (P20309 whole entry): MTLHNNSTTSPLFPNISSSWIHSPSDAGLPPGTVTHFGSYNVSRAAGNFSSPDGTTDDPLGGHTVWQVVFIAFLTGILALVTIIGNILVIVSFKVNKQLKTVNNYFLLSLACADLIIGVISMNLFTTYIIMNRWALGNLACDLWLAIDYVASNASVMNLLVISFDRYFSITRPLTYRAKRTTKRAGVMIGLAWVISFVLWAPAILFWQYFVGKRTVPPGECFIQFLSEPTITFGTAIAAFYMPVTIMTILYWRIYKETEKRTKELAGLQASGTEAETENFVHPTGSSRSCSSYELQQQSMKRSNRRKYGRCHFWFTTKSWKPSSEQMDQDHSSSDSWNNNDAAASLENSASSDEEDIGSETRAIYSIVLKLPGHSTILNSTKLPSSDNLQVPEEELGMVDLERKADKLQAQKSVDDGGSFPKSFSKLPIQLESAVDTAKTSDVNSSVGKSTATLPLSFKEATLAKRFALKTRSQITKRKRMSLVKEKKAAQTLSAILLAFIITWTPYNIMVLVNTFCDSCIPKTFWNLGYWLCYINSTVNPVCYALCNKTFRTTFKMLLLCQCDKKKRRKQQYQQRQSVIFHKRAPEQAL
Experiment [4] addresses T3, Muscarinic acetylcholine receptor M1 (Homo sapiens, UniProt P11229).
T3 sequence (P11229 whole entry): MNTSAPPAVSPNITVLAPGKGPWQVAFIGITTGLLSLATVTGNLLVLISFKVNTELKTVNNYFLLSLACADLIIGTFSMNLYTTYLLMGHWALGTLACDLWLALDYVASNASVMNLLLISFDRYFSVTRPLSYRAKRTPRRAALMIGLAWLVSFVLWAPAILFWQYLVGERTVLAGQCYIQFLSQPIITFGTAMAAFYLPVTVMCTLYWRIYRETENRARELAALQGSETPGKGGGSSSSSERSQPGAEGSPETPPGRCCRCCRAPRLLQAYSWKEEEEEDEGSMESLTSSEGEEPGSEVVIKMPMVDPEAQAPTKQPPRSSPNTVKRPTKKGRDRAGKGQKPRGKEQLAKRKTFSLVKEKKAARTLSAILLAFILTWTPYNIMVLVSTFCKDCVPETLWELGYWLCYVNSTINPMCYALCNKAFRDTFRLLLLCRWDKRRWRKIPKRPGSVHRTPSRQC
Description: Displacement of [3H]-NMS from muscarinic M1 receptor (unknown origin) expressed in CHO-K1 cell membranes assessed as inhibition constant by radioligand competition analysis. Details: species or system Cell membrane. The procedure, abridged:
as §1

In experiment [5] the target is T2, Muscarinic acetylcholine receptor M2. Description: Antagonist activity at human muscarinic M2 receptor expressed in CHO cells co-expressing Galpha15 assessed as inhibition of acetylcholine-induced calcium mobilization relative to acetylcholine. The class given is functional, cell-based. Background: A change in cytosolic calcium serves as a functional read-out for many receptors and channels.

In experiment [6] the target is T4, Muscarinic acetylcholine receptor M2 (Homo sapiens) (UniProt P08172).
T4 sequence (whole entry): T2 sequence (P08172 whole entry)
Description: Antagonist activity at muscarinic M2 receptor (unknown origin) at 100 uM by acetylcholine titration assay. To be noted: filed as antagonist. The procedure, abridged:
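Acetylcholine titration curves were run in a radioligand binding format, without and with test ligand at 100 μM. A rightward shift of the ACh curve was taken to indicate negative allosteric modulation, and no shift to indicate orthosteric antagonism.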

In experiment [7] the target is Muscarinic acetylcholine receptors; M2 & M3 (Homo sapiens) (UniProt P20309+P08172). Description: Selectivity for human muscarinic M2 receptor over muscarinic M3 receptor (unknown origin). Type of experiment: protein assay.
Chain of Muscarinic acetylcholine receptors; M2 & M3 (Homo sapiens) (P20309 whole entry, looked up, one chain of several): as the sequence (P20309 whole entry) above
Experiment [8] addresses Muscarinic acetylcholine receptor M2 and M4 (Homo sapiens) (UniProt P08173+P08172). Description: Selectivity for human muscarinic M2 receptor over muscarinic M4 receptor (unknown origin). Type of experiment: protein assay.
The target in experiment [9] is Muscarinic acetylcholine receptors; M1 & M2 (Homo sapiens) (UniProt P11229+P08172). Description: Selectivity for human muscarinic M2 receptor over muscarinic M1 receptor (unknown origin). Type of experiment: protein assay.

In general, Ki refers to the dissociation constant of the complex between target and ligand, obtained from inhibition or displacement. A word on the IC50: it is the concentration needed to halve the response being measured. For `CC1Cc2ccccc2N1CC(=O)N1CCCC1` (stereo not given), the Ki in [1] is 74.1 µM; in experiment [2], 21.4 µM; in experiment [3] it was 79.4 µM; in [4], 100 µM. Also, the half-maximal inhibitory concentration (IC50) in experiment [5] was > 100 µM. Also, the result in [6] was Active.
Consider `O=C(CCN1CCCc2ccccc21)Nc1cccc2cccnc12`, for which the Ratio was > 250 in experiment [7], 30 in [8] and 8 in [9]. The Ki in [1] is 18.2 µM; in experiment [2], 0.617 µM; in experiment [3], > 100 µM; in [4] it was 4.9 µM. Besides, the IC50 in experiment [5] was 0.479 µM. Further, the result in experiment [6] was Active.
For the compound `CC1Cc2ccccc2N1CC(=O)N1CCCCC1` (stereo not given), the Ki in [1], in [2] and in experiment [3] was > 100 µM in each case. In experiment [5], the IC50 is > 100 µM. Further, the outcome in [6] was Active.
Consider `CC1CCCCN1CC(=O)n1c2ccccc2c2ccccc21` (stereo not given), for which the Ki in experiment [1] is > 100 µM; in [2], 95.5 µM; in experiment [3], > 100 µM; in experiment [4], > 100 µM. Further, the IC50 in experiment [5] is 52.5 µM.
In the case of `CC1CCc2ccccc2N1CC(=O)N1CCCCC1` (stereo not given), the Ki is 8.91 µM in experiment [1], 3.63 µM in experiment [2], 52.5 µM in experiment [3] and 28.2 µM in experiment [4]. In addition, the IC50 in [5] was 7.41 µM.
As to `O=C(CCN1CCCc2ccccc21)NCc1ccco1`, the Ki in [1] was 4.37 µM; in experiment [2] it was 1.23 µM; in [3], 12 µM; in experiment [4] it was 2.63 µM. Besides, the IC50 in experiment [5] was 1.12 µM.
In the same order, the values of `O=C(CCN1CCCc2ccccc21)N1CCCC1CO` (stereo not given) are 11.7 µM, 5.13 µM, 32.4 µM, 14.1 µM and 19.1 µM.
Take `O=C(CN1CCc2ccc(F)cc21)N1CCCC1`: the Ki in experiment [1] was > 100 µM; in experiment [2], 50.1 µM; in experiment [3] it was 95.5 µM; in [4], > 100 µM. Also, the IC50 in experiment [5] was 75.9 µM.
For `O=C(CCN1CCCc2ccccc21)NCc1cccs1`, the Ki in [1] is 2.14 µM; in experiment [2], 0.646 µM; in experiment [3] it was 7.24 µM; in experiment [4], 0.646 µM. The IC50 in experiment [5] was 1.02 µM.
`CC1CCCCN1C(=O)CCN1CCCc2ccccc21` (stereo not given): the Ki is 5.25 µM in [1], 3.24 µM in experiment [2], 8.51 µM in experiment [3] and 6.31 µM in [4]. For the same compound, in experiment [5], the IC50 was 3.16 µM.
